The test system of assay [1] is Candida parapsilosis. Nature of the assay: Fungicidal activity against Candida parapsilosis isolate 1 assessed as log reduction in bacterial count at MIC after 48 hrs by time-kill analysis. The format is functional. Particulars: Lodderomyces parapsilosis, isolate 1, 48 h. The method, boiled down:
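Isolates subcultured twice on SDA, then suspended to 0.5 McFarland and diluted into RPMI 1640 (MOPS, pH 7.0) with or without anidulafungin, giving about 1 x 10^5 to 5 x 10^5 CFU/ml. Tubes were shaken at 35°C. Samples were taken at 0, 2, 4, 8, 12, 24 and 48 h, serially diluted 10-fold, plated on SDA, and CFU counted after 48 h at 35°C. Each isolate was run twice; mean values.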

The subject of assay [2] is Candida albicans. Put plainly: Fungicidal activity against Candida albicans isolate 2 assessed as log reduction in bacterial count at 4 times MIC after drug exposure for 1 hr followed by washout measured after 48 hrs in the absence of drug by PAFE study. Format: functional. The method, boiled down: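 Starting inoculum ~1 x 10^5 to 5 x 10^5 CFU/ml in MOPS-buffered RPMI 1640 (pH 7.0) with drug at multiples of the CLSI M27-A3 MIC. After 1 h at 35°C, cells washed and centrifuged three times at 1,400 x g for 10 min, then resuspended in warm drug-free RPMI. Shaken at 35°C and plated on SDA at 0–48 h; CFU counted after 48 h. Run twice per isolate; means.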

In assay [3] the test system is Nakaseomyces glabratus. Put plainly: Antifungal activity against Candida glabrata isolate 1 assessed as time period for bacterial growth inhibition at 16 times MIC after 1 hr drug exposure. Format: functional. The method, boiled down: (§1)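 Inoculum of about 1 x 10^5 to 5 x 10^5 CFU/ml in MOPS-buffered RPMI (pH 7.0), shaken at 35°C and exposed to drug for 1 h. Cells then washed and centrifuged three times and resuspended in drug-free warm RPMI. Samples plated on SDA at 0, 2, 4, 8, 12, 24 and 48 h, with CFU counted after 48 h at 35°C. Run twice per isolate; values are means.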

Assay [4] has as its system Candida albicans. Put plainly: Antifungal activity against Candida albicans isolate 1 assessed as cell wall damage at MIC by Transmission electron microscopy. Format: functional, organism-based. In short, it runs like this:
(§2)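 Cells recovered 8 h after a 1-h drug exposure were grown on SDA for 24 h at 35°C. Colonies fixed at 4°C in 0.1 M cacodylate (pH 7.2) with 2% glutaraldehyde and 2% paraformaldehyde, ethanol-dehydrated and embedded in Lowicryl K4M. Thin sections examined by transmission EM.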

Assay [5] has as its system Candida parapsilosis. Nature of the assay: Inhibition of Candida parapsilosis isolate A adherence to human buccal epithelial cells at 4 times MIC after 1 hr by adherence assay relative to control. Format: functional, Epithelial cell. The method, boiled down:
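Candida collected 8 h after a 1-h 4x MIC pulse and washout were grown on SDA for 24 h at 35°C. Buccal epithelial cells were pooled from three donors and washed in PBS. Cells (1 x 10^5/ml) were mixed 1:1 by volume with Candida (1 x 10^6/ml) and shaken 1 h at 37°C. Mixtures were filtered, washed, and Gram-stained, and Candida were counted per 100 epithelial cells. Run in duplicate on ≥2 occasions; Student's t test against unexposed controls.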

The subject of assay [6] is Nakaseomyces glabratus. Put plainly: Increase in susceptibility to calcofluor white in Candida glabrata isolate 3 assessed as cell wall damage at 16 times MIC after 1 hr relative to control. The format is functional, organism-based. In short, it runs like this: (§3)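 Cells recovered 8 h after a 1-h drug exposure were grown to exponential phase in YPD with 1% glucose and adjusted to OD599 0.1. Undiluted and 10-fold serially diluted cultures were spotted onto YPD plates containing calcofluor white, then incubated at 30°C for 72 h. Growth compared with no-drug control cells; triplicate.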

In assay [7] the test system is Pichia kudriavzevii. Nature of the assay: Increase in susceptibility to calcofluor white in Candida krusei isolate ATCC 6258 assessed as cell wall damage at 16 times MIC after 1 hr relative to control. Format: functional, organism-based. The method, boiled down: as §3
The test system of assay [8] is Nakaseomyces glabratus. Put plainly: Antifungal activity against Candida glabrata isolate 1 assessed as cell wall damage at 4 times MIC by Transmission electron microscopy. The format is functional, organism-based. The method, boiled down:
as §2

For assay [9], the system named is Candida albicans. Nature of the assay: Increase in susceptibility to calcofluor white in Candida albicans ATCC 90028 assessed as cell wall damage at 16 times MIC after 1 hr relative to control. Format: functional, organism-based. The method, boiled down:
as §3

Assay [10] concerns Candida albicans. Nature of the assay: Antifungal activity against Candida albicans isolate 1 by CLSI M27-A3 broth microdilution method. Format: functional. The method, boiled down: (§4)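 CLSI M27-A3 broth microdilution in RPMI 1640 buffered to pH 7.0 with MOPS. Starting inoculum 0.5 x 10^3 to 2.5 x 10^3 cells/ml, incubated at 35°C. MIC read as the lowest concentration giving >50% growth reduction versus control. Each isolate tested on at least three occasions.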

Assay [11] concerns Candida albicans. Put plainly: Increase in susceptibility to calcofluor white in Candida albicans isolate 1 assessed as cell wall damage at MIC after 1 hr relative to control. The format is functional, organism-based. The method, boiled down:
as §3

For assay [12], the system named is Nakaseomyces glabratus. Nature of the assay: Increase in susceptibility to calcofluor white in Candida glabrata isolate 1 assessed as cell wall damage at 4 times MIC after 1 hr relative to control. The format is functional, organism-based. The method, boiled down:
as §3

In assay [13] the test system is Nakaseomyces glabratus. Put plainly: Antifungal activity against Candida glabrata isolate 1 by CLSI M27-A3 broth microdilution method. The format is functional. In short, it runs like this:
as §4
A general note: In broth dilution the organism is exposed to a series of concentrations in liquid medium.

For assay [14], the system named is Pichia kudriavzevii. Nature of the assay: Antifungal activity against Candida krusei isolate ATCC 6258 by CLSI M27-A3 broth microdilution method. Format: functional. In short, it runs like this:
as §4

For assay [15], the system named is Pichia kudriavzevii. Nature of the assay: Antifungal activity against Candida krusei isolate 1 assessed as cell wall damage at MIC by Transmission electron microscopy. Format: functional, organism-based. In short, it runs like this: as §2
The test system of assay [16] is Nakaseomyces glabratus. Nature of the assay: Antifungal activity against Candida glabrata isolate 3 assessed as time period for bacterial growth inhibition at 16 times MIC after 1 hr drug exposure. The format is functional. The method, boiled down:
as §1

Assay [17] relates to Nakaseomyces glabratus. Nature of the assay: Increase in susceptibility to SDS in Candida glabrata isolate 3 assessed as cell wall damage at 16 times MIC after 1 hr relative to control. Format: functional, organism-based. The method, boiled down:
(§5)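 Cells recovered 8 h after a 1-h drug exposure were grown in YPD with 1% glucose to exponential phase and adjusted to OD599 0.1. Undiluted culture and 10-fold serial dilutions were spotted onto YPD plates containing SDS (0.01 to 0.04%), then incubated 72 h at 30°C. Growth compared with unexposed control cells; triplicate.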

For assay [18], the system named is Candida parapsilosis. Nature of the assay: Antifungal activity against Candida parapsilosis by NCCLS M27A broth microdilution method. Format: functional. The note with it: Lodderomyces parapsilosis.
The next assay has as its system Candida tropicalis. Nature of the assay: Antifungal activity against Candida tropicalis by NCCLS M27A broth microdilution method. The format is functional.
The test system of assay [19] is Candida albicans. Put plainly: Fungicidal activity against Candida albicans isolate 2 assessed as log reduction in bacterial count at MIC after 48 hrs by time-kill analysis. The format is functional. The note with it: isolate 2, 48 h. In short, it runs like this:
(§6)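 Isolates subcultured twice on SDA, suspended to 0.5 McFarland, giving ~1 x 10^5 to 5 x 10^5 CFU/ml in MOPS-buffered RPMI 1640 (pH 7.0) with or without drug at multiples of MIC (MIC by CLSI M27-A3). Tubes shaken at 35°C with continuous drug. Sampled at 0–48 h, diluted 10-fold and plated on SDA; CFU counted after 48 h at 35°C. Run twice per isolate; means.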

The test system of assay [20] is Candida parapsilosis. Nature of the assay: Fungicidal activity against Candida parapsilosis isolate 1 assessed as log reduction in bacterial count at 16 times MIC after 48 hrs by time-kill analysis. The format is functional. The note with it: Lodderomyces parapsilosis, isolate 1, 48 h. The method, boiled down: as §6
Assay [21] has as its system Pichia kudriavzevii. Nature of the assay: Increase in susceptibility to SDS in Candida krusei isolate ATCC 6258 assessed as cell wall damage at 16 times MIC after 1 hr relative to control. Format: functional, organism-based. In short, it runs like this:
as §5

Assay [22] concerns Candida albicans. Nature of the assay: Antifungal activity against Candida albicans ATCC 90028 assessed as time period for bacterial growth inhibition at 4 times MIC after 1 hr drug exposure. Format: functional. The method, boiled down:
as §1

The test system of assay [23] is Candida parapsilosis. Put plainly: Increase in susceptibility to SDS in Candida parapsilosis isolate 1 assessed as cell wall damage at MIC after 1 hr relative to control. Format: functional, organism-based. The method, boiled down: as §5

The MIC is the lowest concentration found to suppress growth. What is called MIC90 is the lowest concentration that inhibits either 90% of growth or 90% of the strains tested, depending on the study. Read a high MIC90 as lower susceptibility.

Values after ≈ are worked out from the molar mass of the structure shown. Active and inactive are the calls of the source. The calls are words filed in the database; no cut-off is given here. Starred links: 1 amine or outer side, 2 acyl side, 3 side chain; linkers in the order of their positions; H or OH if unused. Positions of bridges follow the written chain, without caps; N, C: chain ends. Non-standard residues stand in square brackets, D forms with d. Residues, ends and D or L forms follow the SMILES beside them. *: point of attachment. pTerphenylCO(4''-OnC5H11) = CCCCCOc1ccc(-c2ccc(-c3ccc(C(=O)*)cc3)cc2)cc1; Orn(4R-OH,5R-OH) = O=C([C@H](C[C@@H](O)[C@@H](O)N[*:3])N[*:1])[*:2]; hTyr(3S-OH,4S-OH) = N[C@H](C(=O)O)[C@H](O)[C@@H](O)c1ccc(O)cc1; Pro(3S-OH,4S-Me) = C[C@H]1CN[C@H](C(=O)O)[C@H]1O; Hyp = O=C(O)[C@@H]1C[C@@H](O)CN1

In the case of `CCCCCOc1ccc(-c2ccc(-c3ccc(C(=O)N[C@H]4C[C@@H](O)[C@@H](O)NC(=O)[C@@H]5[C@@H](O)[C@@H](C)CN5C(=O)[C@H]([C@@H](C)O)NC(=O)[C@H]([C@H](O)[C@@H](O)c5ccc(O)cc5)NC(=O)[C@@H]5C[C@@H](O)CN5C(=O)[C@H]([C@@H](C)O)NC4=O)cc3)cc2)cc1` [ANIDULAFUNGIN] ({pTerphenylCO(4''-OnC5H11)}-[Orn(4R-OH,5R-OH)]T[Hyp][hTyr(3S-OH,4S-OH)]T[Pro(3S-OH,4S-Me)]; lactam 1-C), the log reduction in the assay with Candida parapsilosis [1] was determined as 1.65 log CFU/ml; with Candida albicans [2], 1.24; in the assay on Candida albicans [19], 0.89 log CFU/ml; in the assay on Candida parapsilosis [20] it was 3.47 log CFU/ml. Besides, the Time in the assay with Nakaseomyces glabratus [3], in the assay on Nakaseomyces glabratus [16] and in the assay on Candida albicans [22] was 8 h throughout. Besides, the outcome in the assay with Candida albicans [4], in the assay on Nakaseomyces glabratus [6], in the assay on Pichia kudriavzevii [7], with Nakaseomyces glabratus [8], with Candida albicans [9] and with Candida albicans [11] was Active. Further, the outcome in the assay on Nakaseomyces glabratus [12], in the assay with Pichia kudriavzevii [15], in the assay on Nakaseomyces glabratus [17], in the assay on Pichia kudriavzevii [21] and in the assay on Candida parapsilosis [23] was Active. Besides, the “inhibition (INH)” value in the assay with Candida parapsilosis [5] came to 69%. The MIC was found to be 0.015 µg/mL (≈ 0.0132 µM) with Candida albicans [10], 0.06 µg/mL (≈ 0.0526 µM) in the assay on Nakaseomyces glabratus [13] and 0.06 µg/mL (≈ 0.0526 µM) against Pichia kudriavzevii [14]. In addition, the MIC90 in the assay on Candida parapsilosis [18] is 2 µg/mL (≈ 1.75 µM); in the assay on Candida tropicalis it was 0.06 µg/mL (≈ 0.0526 µM).

These data come from ChEMBL document CHEMBL1671655, “Anidulafungin is fungicidal and exerts a variety of postantifungal effects against Candida albicans, C. glabrata, C. parapsilosis, and C. krusei isolates” (2009).
